Source: ChEMBL document CHEMBL1123103, “Pyrimidinones. 1. 2-Amino-5-halo-6-aryl-4(3H)-pyrimidinones. Interferon-inducing antiviral agents” (1985)

Assays:
Format in all cases: functional
Semliki Forest virus [1] = assay: Effective dose administered subcutaneously againist Forest virus infected mice; details: sc
Summary of the method: (§1)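 ICR or CD-1 mice of both sexes got one drug dose by the route in the line (ip, po or sc). The drug was a suspension in 0.9% NaCl or in a CMC/polysorbate 80/benzyl alcohol/NaCl vehicle. […] Deaths were recorded daily for 6 days, 24 mice/group. ED50 is the minimal dose protecting 50% of mice, by probit analysis.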

Semliki Forest virus [2] = assay: Effective dose administered perorally againist Forest virus infected mice; details: po; summary of the method: as §1
Mus musculus [3] = assay: Protection index after intraperitoneal administration (25 mg/kg/day) against herpes simplex virus type-1 (HSV-1) infected mice [protection index=(control mortality-treated mortality)/control mortality]
Summary of the method: (§2)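 ICR or CD-1 mice got drug ip in saline as the total daily dose (mg/kg/day). It was split into doses at -40, -28, -20, -3 and +3 h relative to ip inoculation with 5.6×10^4 pfu HSV-1. Mice were followed for 22 days, 15/group. Protection index = (control mortality − treated mortality)/control mortality; >0.25 counted active. Only the lowest protective dose is recorded.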

Mus musculus [4] = assay: The compound was evaluated for the serum interferon response from a single 800 mg/kg intraperitoneal administration in vesicular stomatitis virus on […] cells; Range 500-1000 units/mL
Summary of the method: (§3)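 Mice got a single ip 800 mg/kg dose. Blood was drawn 3, 6, 8 and 12 h later from five mice per group and pooled. Interferon titer was measured by plaque reduction with vesicular stomatitis virus on L929 cells. Titer is the reciprocal serum dilution cutting plaques by 50% versus untreated cultures. Peak response within 24 h was banded: ≥2000, ~500-1000, ~50-500, ~10-50 U/mL.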

Semliki Forest virus [5] = assay: Antiviral activity against Forest virus (SFV); summary of the method: as §1
Mus musculus [6] = assay: The compound was evaluated for the serum interferon response from a single 800 mg/kg intraperitoneal administration in vesicular stomatitis virus on […] cells; range 50-500; summary of the method: as §3
Human alphaherpesvirus 1 = assay: Intraperitoneal administration against herpes simplex virus type-1 (HSV-1) infected mice; summary of the method: as §2
Mus musculus [7] = assay: The compound was evaluated for the serum interferon response from a single 800 mg/kg intraperitoneal administration in vesicular stomatitis virus on […] cells; Range 50-500 units/mL; summary of the method: as §3
[8] = tested on: Vesicular stomatitis virus; assay: Evaluation for serum interferon response from a single 800 mg/kg intraperitoneal administration in vesicular stomatitis virus on […] cells.; summary of the method: as §3

SMILES | ED50 (Semliki Forest virus [1]) [mg/kg] | ED50 (Semliki Forest virus [2]) [mg/kg] | Protection index (Mus musculus [3]) | IFN (Mus musculus [4]) [units/mL] | ED50 (Semliki Forest virus [5]) [mg/kg] | IFN (Mus musculus [6]) [mL] | Protection index (Human alphaherpesvirus 1) | IFN (Mus musculus [7]) [mL] | IFN [8]
Nc1nc(O)c(I)c(-c2cccc(F)c2)n1 | 80 | > 400 | 0.25 | 500 | 10 |  |  |  | 
Nc1nc(O)c(I)c(-c2cccc(Br)c2)n1 | 90 | > 400 |  |  | 65 | 500 |  |  | 
Nc1nc(O)c(Br)c(-c2cccc(C(F)(F)F)c2)n1 | > 400 | > 400 |  |  | 200 |  | 0.53 | 50 | 
Nc1nc(O)c(Br)c(-c2cccc(F)c2)n1 | 155 | 175 | 0.64 |  | 70 |  |  |  | >=2000 ml
Nc1nc(O)c(Br)c(-c2cccc(Br)c2)n1 | > 400 | > 400 |  |  | 110 | 500 | 0.47 |  | 
